pIC50: −log10 of the molar value. Values belong to the compound of their own block, whether it stands above or below them.
What was measured:
Leishmania chagasi = assay: Antileishmanial activity against amastigotes stage of Leishmania chagasi MHOM/BR/1972/LD infected in BALB/c mouse bone-marrow derived macrophages incubated for 3 days by hematoxylin-eosin staining based cell counting method; type: functional, organism-based; details: 72 h
Leishmania amazonensis [1] = assay: Antileishmanial activity against promastigote stage of Leishmania amazonensis MHOM/BR/73/M2269 by erythrosine-B staining based Neubauer chamber based cell counting method; type: functional, organism-based
Leishmania amazonensis [2] = assay: Antileishmanial activity against promastigote stage of Leishmania amazonensis MHOM/BR/Josefa incubated for 72 hrs by XTT assay; type: functional, organism-based
Procedure, shortened: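 Promastigotes; IC50 is the concentration giving 50% growth inhibition. Values are mean ± SD of three separate experiments.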

Leishmania amazonensis [3] = assay: Ratio of IC50 for miltefosine to IC50 for test compound for antileishmanial activity against promastigote stage of Leishmania amazonensis MHOM/BR/Josefa incubated for 72 hrs by XTT assay; type: functional
[4] = Selectivity index, ratio of CC50 for mouse J774A1 cells to IC50 for promastigote stage of Leishmania amazonensis MHOM/BR/Josefa; type: toxicity; details: read-out: Ratio CC50/IC50
Procedure, shortened: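 SI is calculated as CC50 on J774A1 cells divided by the corresponding IC50 on promastigotes.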

Leishmania amazonensis [5] = assay: Antileishmanial activity against amastigotes stage of Leishmania amazonensis MHOM/BR/Josefa infected in BALB/c mouse peritoneal macrophage incubated for 48 hrs by Giemsa staining based microscopic method; type: functional, organism-based
Procedure, shortened: (§1)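 Intracellular amastigotes in macrophages and the matched macrophage cytotoxicity readout. Values are mean ± SD from three different experiments.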

[6] = Selectivity index, ratio of CC50 for BALB/c mouse peritoneal macrophage to IC50 for amastigotes stage of Leishmania amazonensis MHOM/BR/Josefa infected in BALB/c mouse peritoneal macrophage; type: toxicity; details: peritoneal macrophages, read-out: Ratio CC50/IC50
[7] = Cytotoxicity against BALB/c mouse peritoneal macrophages incubated for 48 hrs by MTT assay; type: cell-based, Peritoneal macrophage; procedure, shortened: as §1

Structure (SMILES): COc1ccc([Te]2(Cl)OC3(CCCCC3)/C2=C\Cl)cc1 (stereo unspecified)
pIC50 (Leishmania chagasi): 6.30

Structure (SMILES): CC[N+](CC)(CC)Cc1ccccc1.ClC1=C[Te-](Cl)(Cl)(Cl)OC1
pIC50 (Leishmania amazonensis [1]): 5.40

Structure (SMILES): CC1(c2cccc([Te][Te]c3cccc(C4(C)OCCO4)c3)c2)OCCO1
pIC50 (Leishmania amazonensis [2]): 6.05
Ratio IC50 (Leishmania amazonensis [3]): 20
selectivity ratio [4]: 25

Structure (SMILES): c1ccc([Te][Te]c2ccccc2)cc1
pIC50 (Leishmania amazonensis [2]): 5.85
selectivity ratio [4]: 42

Structure (SMILES): CC1(c2ccccc2[Te][Te]c2ccccc2C2(C)OCCO2)OCCO1
pIC50 (Leishmania amazonensis [2]): 5.10
Ratio IC50 (Leishmania amazonensis [3]): 3
selectivity ratio [4]: 2

Structure (SMILES): CC1(c2ccc([Te][Te]c3ccc(C4(C)OCCO4)cc3)cc2)OCCO1
pIC50 (Leishmania amazonensis [5]): 6.30
pIC50 (Leishmania amazonensis [2]): 6.05
Ratio IC50 (Leishmania amazonensis [3]): 20
selectivity ratio [6]: 18
selectivity ratio [4]: 194
CC50 at 48 h [7]: 8300 nM

pIC50 (Leishmania amazonensis [5]): 5.77
Structure (SMILES): CCCCCCCCCCCCCCCCOP(=O)([O-])OCC[N+](C)(C)C [MILTEFOSINE]
pIC50 (Leishmania amazonensis [2]): 4.68
selectivity ratio [6]: 12
selectivity ratio [4]: 3
CC50 at 48 h [7]: 20300 nM
